Measurements taken from ChEMBL document CHEMBL1140339, “Spiro and dispiro-1,2,4-trioxolanes as antimalarial peroxides: charting a workable structure-activity relationship using simple prototypes” (J Med Chem, 2005).

Tests used:
Mus musculus [1] = assay: Survival of mice to 30-day postinfection with Plasmodium berghei upon 10 mg/kg upon subcutaneous dose was determined; type: functional
Outline: (§1)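 P. berghei-infected MORO mice, groups of three, treated 1 day postinfection with a single dose (100 or 10 mg/kg, po or sc) dissolved or suspended in 3% ethanol/7% Tween-80. Activity is percent reduction in parasitemia on day 3 postinfection versus untreated controls. Survival time is compared with an untreated control group. Individual measurements generally differed by less than 10%.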

Mus musculus [2] = assay: Antimalarial activity (10 mg/kg, subcutaneously) given 1 day post infection of mice (Mus musculus) with Plasmodium berghei is its ability to reduce parasitemia on day 3 post infection; type: functional; outline: as §1
[3] = Plasma clearance after intravenous administration of 10 mg/kg; settings: rat
Mus musculus [4] = assay: Survival of mice to 30-day postinfection with Plasmodium berghei upon 10 mg/kg peroral dose was determined; type: functional; settings: route oral; outline: as §1
Mus musculus [5] = assay: Effective dose required to reduce the parasitemia in mice when compound administered with SSV after 3 day postinfection; type: functional
[6] = Plasma half life period after intravenous administration ( 10 mg/kg ); settings: rat
[7] = Volume distribution after intravenous administration of 10 mg/kg; settings: rat, in vivo
[8] = Bioavailability obtained after oral administration of 30 mg/kg (n=1); type: ADME, organism-based, Mus musculus; settings: in vivo
Outline: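 Conscious, free-moving rats (n = 3 per group) were jugular- and carotid-cannulated the day before dosing under isoflurane, then fasted overnight. The iv dose was a 5 min jugular infusion in aqueous 0.1 M Captisol (10, 20 or 30 mg/kg). The oral dose was given by gavage as a suspension in 0.5% CMC/0.4% polysorbate 80/0.5% benzyl alcohol/0.9% NaCl (30, 50 or 80 mg/kg). Carotid blood was sampled over 7 h and plasma was obtained by centrifugation.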

Mus musculus [9] = assay: Effective dose required to reduce the parasitemia in mice when compound administered with Tween-80 after 3 day postinfection; type: functional
Mus musculus [10] = species on record: Mus musculus; assay: Effective dose required to reduce the parasitemia in mice by suppressive test after 4 day postinfection; type: functional
Outline: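 Peters 4-day suppressive test in P. berghei-infected mice with multiple daily oral doses. ED50/ED90 are given in (mg/kg)/day.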

[11] = Volume distribution after intravenous administration of 20 mg/kg; settings: rat, in vivo, read-out: Vd
[12] = Plasma half life period after intravenous administration ( 20 mg/kg ); settings: rat
[13] = Plasma clearance after intravenous administration of 20 mg/kg; settings: rat

SMILES	Survival (Mus musculus [1])	Reduction (Mus musculus [2])	clearance [3]	Survival (Mus musculus [4])	ED90 (Mus musculus [5])	half-life [6]	Vd [7]	bioavailability [8]	ED90 (Mus musculus [9])	ED90 (Mus musculus [10])	Vd [11]	half-life [12]	clearance [13]
c1ccc(C2CCC3(CC2)OOC2(O3)C3CC4CC(C3)CC2C4)cc1 (stereo not drawn)	17.1 days	99.92%	33 mL/min/kg	12.6 days	5.7 (mg/kg)/day	1.62 h	5 L/kg	9.5%	3.2 (mg/kg)/day	2.6 (mg/kg)/day	–	–	–
C[C@H]1[C@@H](O)O[C@@H]2O[C@@]3(C)CC[C@H]4[C@H](C)CC[C@@H]1[C@@]24OO3 [ARTENIMOL]	–	–	–	–	–	–	–	–	–	–	3 L/kg	0.433 h	72 mL/min/kg
